L major viab: Leishmania major promastigote growth inhibition, primary screen; inhibition, % at 10 µM; actives 9% (n = 200,000); Leishmania major promastigotes, resazurin fluorescence viability; AID 1063, 2008;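 note: promastigotes grown with compound for 44 hours at 28 °C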
GSH fluor: compound fluorescence on glutathione beads, profiling panel, artefact control, biophysical, 488/530 nm, flow cytometry | fluorescence (KMESF) at 10 µM | AID 1776, 2009 | GSH beads flow cytometry, compound fluorescence 488/530 nm; stronger effect = higher value | actives 0.25% (n = 190,000); in the data active = fluorescence above about 89;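 note: glutathione beads carrying GST-tagged Bcl family fusion proteins plus one bare bead set; values are compound well signal with DMSO vehicle wells as background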
PKD1 kinase inh: inhibitors of human PKD1 kinase, biochemical, fluorescence polarization | AID 797, 2007 | Serine/threonine-protein kinase D1 (Homo sapiens), Q15139 | inhibition, % (test concentration not listed) | PKD1 kinase fluorescence polarization assay | actives 0.056% (n = 200,000)
Avidin fluor: green autofluorescence of compounds with avidin beads – biophysical, 488/530 nm, flow cytometry, artefact control, profiling panel | compound fluorescence 488/530 nm; stronger effect = higher value | fluorescence (KMESF) at 10 µM | actives 0.38% (n = 220,000) | AID 1775, 2009; in the data active = fluorescence above about 47
ABCG2 block: ABCG2 efflux pump inhibitors, primary screen, multiplex with ABCB1, IgMXP3 cells, flow cytometry. Broad substrate specificity ATP-binding cassette transporter ABCG2 (Homo sapiens), Q9UNQ0. JC-1 efflux. inhibition, % at 6.6 µM. actives 0.1% (n = 190,000). AID 1325, 2008;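 active = inhibition above 80%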;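 note: 0% = DMSO and 100% = nicardipine control wells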
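Test system: IgMXP3 (ABCG2) plus far-red-tagged CCRF-Adr (ABCB1) cells / Amount: 3 million cells/mL in well / Reagent: JC-1 transporter substrate / Timing: 10 min compound exposure, 25 °C / Signal: flow cytometry, 530 nm JC-1 signal / Read-out: percent efflux inhibition, scaled nicardipine 100% to DMSO 0% / Benchmarks: nicardipine as high control, DMSO as low control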
ABCB1 inh: ABCB1 efflux pump inhibitors, primary screen, cell-based, multiplex, flow cytometry, ABCG2 counter-screen | ATP-dependent translocase ABCB1 (Homo sapiens), P08183 | CCRF-Adr cells, JC-1 efflux | inhibition, % at 6.6 µM | actives 0.067% (n = 190,000) | AID 1326, 2008; in the data active = inhibition above about 40%;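 note: 0% = vehicle and 100% = reference inhibitor; higher value means more JC-1 retained so stronger ABCB1 efflux block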
Starred values were filed as active, the others as inactive. Shown is part of a subset that was picked to be rich in hits. Cut-off read from the data, not from the text of the source, unless noted: active = inhibition above about 50%; inactive = the rest.

CC(C)c1ccc2[nH]c(O)c(N=NC(=O)c3cccc(S(=O)(=O)Nc4ccccc4Cl)c3)c2c1 was read as L major viab 0.7, GSH fluor 10, PKD1 kinase inh -4.7, Avidin fluor 6, ABCG2 block -0.7 and ABCB1 inh 0.0.
Screening CCN1C(=O)/C(=C2/Sc3ccccc3N2CC)S/C1=N\c1ncn[nH]1 returned L major viab 35.8, GSH fluor 19, PKD1 kinase inh 6.2, Avidin fluor 9, ABCG2 block 0.9 and ABCB1 inh 0.2.
Screening Cc1ccc(C)c(Cn2cnc3c(cnn3C(C)(C)C)c2=O)c1 returned L major viab 6.3, GSH fluor 24, PKD1 kinase inh -20.9, Avidin fluor 29, ABCG2 block 1.1 and ABCB1 inh 0.6.
Screening O=C(NCC(c1ccco1)N1CCN(c2ccccc2F)CC1)OCc1ccccc1 (centres undefined) returned L major viab 1.1, GSH fluor 11, PKD1 kinase inh -12.0, Avidin fluor 12, ABCG2 block 28.4 and ABCB1 inh 1.5.
For CCC(=O)Nc1ccc2nc(C3CC3)n(Cc3ccc(C(C)(C)C)cc3)c(=O)c2c1 the results were Avidin fluor 7.
CCn1c(=O)c(C(=O)CN2CCN(S(=O)(=O)c3ccc(C)cc3C)CC2)c(N)n(Cc2ccccc2)c1=O was read as L major viab 57.9*, GSH fluor 11, PKD1 kinase inh 16.3, Avidin fluor 6, ABCG2 block 27.7 and ABCB1 inh 19.0.
Screening Cc1ccc(CN2C3=NCCN3c3ccccc32)cc1 returned L major viab 18.3, GSH fluor 10, PKD1 kinase inh -3.1, Avidin fluor 10, ABCG2 block 4.8 and ABCB1 inh 0.5.
`FC(F)(F)c1cccc(Cc2noc(CN3CCCC3)n2)c1` gave L major viab -1.8, GSH fluor 11, PKD1 kinase inh -0.9, Avidin fluor 9, ABCG2 block 9.2 and ABCB1 inh -0.5.
For Cc1nccn1-c1cc(C(C)(C)C)nc2c(-c3ccccc3)cnn12 the results were L major viab 66.8*, GSH fluor 3, PKD1 kinase inh -5.3, Avidin fluor 14, ABCG2 block 18.8 and ABCB1 inh 0.3.
Clc1ccc2c(c1)CNc1c(ncnc1N1CCOCC1)O2 was read as L major viab -2.5, GSH fluor 28, PKD1 kinase inh -11.5, Avidin fluor 10, ABCG2 block 33.4 and ABCB1 inh 1.6.
`OCCC1CN(Cc2cccc(-c3ccco3)c2)CCN1Cc1ccsc1` (centres undefined) gave L major viab 84.7*, GSH fluor 12, PKD1 kinase inh -0.6, Avidin fluor 10, ABCG2 block 1.4 and ABCB1 inh 0.6.
Screening O=c1oc2ccccc2nc1/C=C(O)/C=C/c1ccc(F)cc1 returned L major viab 60.6*, GSH fluor 5, PKD1 kinase inh -6.8, Avidin fluor 4, ABCG2 block -0.1 and ABCB1 inh -0.2.
`Cc1cc(/C=C(/C#N)c2cccc(F)c2)c(C)n1-c1cccnc1` gave L major viab 99.4*, GSH fluor 14, PKD1 kinase inh -0.5, Avidin fluor 26, ABCG2 block 0.2 and ABCB1 inh 0.0.
`Cc1ccc(NC(=O)CNc2ccc(Cl)c(Cl)c2)cc1S(=O)(=O)N(C)C` gave L major viab 8.4, GSH fluor 8, PKD1 kinase inh -1.6, Avidin fluor 2, ABCG2 block -5.5 and ABCB1 inh -0.4.
For COc1ccc([N+](=O)[O-])cc1/C=N/Nc1nc(N2CCCCC2)nc(N2CCCCC2)n1 the results were L major viab 42.3, GSH fluor 20, PKD1 kinase inh 0.4, Avidin fluor 23, ABCG2 block 0.1 and ABCB1 inh -0.1.
